This assay has as its system Schistosoma mansoni. The assay can be described thus: In vitro antischistosomal activity, minimum active concentration to cause severe damage or death of worms at 96 hr against Schistosoma mansoni. Format: functional. In outline: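 Adult S. mansoni pairs (Puerto Rican strain, 46-day infection, recovered from mice) incubated at 37 °C, 2.0 mL medium per pair, in serumless medium with 50 µg/mL gentamycin sulfate. Compound dissolved in DMSO, final DMSO ≤1%. Worms examined by inverted microscope at intervals up to 96 h, when the final reading was taken.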

The compound `Cc1cc(O)n2nc(-c3ccccc3)cc2n1` displayed an MAC of 100 µg/mL. Consider `Cc1cccc(-c2cnn3c(O)cc(C)nc23)c1`, for which the MAC amounted to 100 µg/mL.

The compound `Cc1cccc(-c2cnn3c(O)cc(-c4ccccc4)nc23)c1` showed an MAC of 1 µg/mL. With `Cc1cc(=S)n2nccc2n1C` the figure was more than 100 µg/mL; with `Cc1cc(O)n2nc(-c3cccc(Cl)c3)cc2n1`, more than 100 µg/mL; with `COc1cc(-c2cc3nc(C)cc(S)n3n2)cc(OC)c1OC`, 1 µg/mL. For `CCn1ccc(=S)n2nccc12`, the MAC is 100 µg/mL. With `Cc1cc(S)n2ncc(-c3ccccc3)c2n1`, the MAC is 1 µg/mL.

As to `Cn1ccc(=S)n2nc(-c3ccccc3)cc12`, the MAC stood at 10 µg/mL. Consider `Cc1cc(S)n2nc(-c3ccccc3)cc2n1`, for which the MAC stood at 1 µg/mL. As for `CCOC(=O)c1cnn2c(S)cc(C)nc12`, the MAC was found to be 10 µg/mL. With `Cc1cc(O)n2ncc(-c3ccccc3)c2n1` the figure was 100 µg/mL; with `Cc1cccc(-c2cnn3c(S)cc(C)nc23)c1`, 100 µg/mL. As for `Oc1ccnc2c(-c3ccccc3)cnn12`, the MAC came out at 100 µg/mL. For `COc1cc(-c2cc3nc(-c4ccccc4)cc(O)n3n2)cc(OC)c1OC`, the MAC was more than 100 µg/mL. `Sc1ccnc2c(-c3ccccc3)cnn12`: the MAC was determined as 1 µg/mL. `CCCn1ccc(=S)n2nc(-c3ccccc3)cc12` yielded an MAC of 10 µg/mL. For `COc1cc(-c2cc3nc(C)cc(O)n3n2)cc(OC)c1OC`, the MAC was more than 100 µg/mL. Compound `Sc1ccnc2cc(-c3ccccc3)nn12` showed an MAC of 1 µg/mL. The compound `CCn1ccc(=O)n2nccc12` registered an MAC of more than 100 µg/mL. In turn, `Cc1cc(S)n2ncc(-c3ccc(Cl)cc3)c2n1` showed an MAC of 100 µg/mL.

Compound `CCOC(=O)c1cnn2c(O)cc(-c3ccccc3)nc12` showed an MAC of more than 100 µg/mL. The compound `Oc1cc(-c2ccccc2)nc2cc(-c3ccccc3)nn12` returned an MAC of more than 100 µg/mL. `Cc1cc(=O)n2nccc2n1C`: the MAC came to 100 µg/mL. The figure for `Sc1ccnc2ccnn12` is 1 µg/mL; for `Cc1cc(S)n2nccc2n1` it is 3.2 µg/mL; for `Oc1cc(-c2ccccc2)nc2c(-c3ccc(Cl)cc3)cnn12` it is 100 µg/mL.

As for `CCCn1ccc(=O)n2nc(-c3ccccc3)cc12`, the MAC was 100 µg/mL. The compound `Cn1ccc(=O)n2nccc12` displayed an MAC of more than 100 µg/mL. With `Sc1cc(-c2ccccc2)nc2ccnn12`, the MAC was determined as 1 µg/mL. The compound `Oc1cc(-c2ccccc2)nc2c(-c3ccccc3)cnn12` returned an MAC of 10 µg/mL. In turn, `Cn1c(-c2ccccc2)cc(=O)n2nc(-c3ccccc3)cc12` showed an MAC of 100 µg/mL. On to `Cn1ccc(=S)n2nccc12`, for which the MAC was more than 100 µg/mL.

Take `Oc1cc(-c2ccccc2)nc2ccnn12`: the MAC is more than 100 µg/mL. For `Sc1cc(-c2ccccc2)nc2cc(-c3ccccc3)nn12`, the MAC worked out at 1 µg/mL. Take `Cc1cccc(-c2cnn3c(S)ccnc23)c1`: the MAC was determined as 0.32 µg/mL.

`Cc1cccc(-c2cnn3c(O)ccnc23)c1`: the MAC came to 100 µg/mL. In turn, `O=c1cc(-c2ccccc2)[nH]c2cc(-c3cccc(Cl)c3)nn12` showed an MAC of more than 100 µg/mL.

For the compound `Oc1ccnc2cc(-c3ccccc3)nn12`, the MAC was more than 100 µg/mL. `Cn1ccc(=O)n2nc(-c3ccccc3)cc12` came in with an MAC of more than 100 µg/mL.

For the origin of these results see ChEMBL document CHEMBL1121837, “Synthesis and antischistosomal activity of certain pyrazolo[1,5-a]pyrimidines” (1981).
